The values below come from ChEMBL document CHEMBL4706687, “Synthesis and Pharmacological Evaluation of Novel Non-nucleotide Purine Derivatives as P2X7 Antagonists for the Treatment of Neuroinflammation” (J Med Chem, 2021).

Assay [1] has as its target T1, P2X purinoceptor 7 (Homo sapiens) (UniProt Q99572).
T1 sequence (whole entry): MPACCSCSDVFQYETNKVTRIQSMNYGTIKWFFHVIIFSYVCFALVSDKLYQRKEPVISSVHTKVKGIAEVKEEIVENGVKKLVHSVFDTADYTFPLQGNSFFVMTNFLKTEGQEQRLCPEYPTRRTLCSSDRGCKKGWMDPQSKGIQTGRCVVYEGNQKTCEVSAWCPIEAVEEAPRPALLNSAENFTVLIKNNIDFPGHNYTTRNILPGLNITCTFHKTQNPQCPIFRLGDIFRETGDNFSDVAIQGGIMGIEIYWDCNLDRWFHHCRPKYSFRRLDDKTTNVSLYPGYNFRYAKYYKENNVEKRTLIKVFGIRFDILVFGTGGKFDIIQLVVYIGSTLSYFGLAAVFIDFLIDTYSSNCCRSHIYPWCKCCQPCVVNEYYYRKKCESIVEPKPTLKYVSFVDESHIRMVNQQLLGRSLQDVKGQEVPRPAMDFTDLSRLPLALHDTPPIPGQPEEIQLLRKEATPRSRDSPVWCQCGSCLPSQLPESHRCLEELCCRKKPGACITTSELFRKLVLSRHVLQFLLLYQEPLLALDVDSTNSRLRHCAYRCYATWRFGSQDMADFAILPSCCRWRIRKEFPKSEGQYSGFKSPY
The experiment in a line: Antagonist activity at human P2X7 receptor expressed in Xenopus laevis oocytes assessed as reduction in ATP-induced channel currents at 100 uM by TEVC electrophysiology assay relative to control. The assay is classed as cell-based. As to conditions: Oocyte. The gist of the method: (§1)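 Oocytes injected with 50 nL His-tagged hP2X7 cRNA (0.5 mg/mL), kept 1–2 days at 16–18 °C. Recorded in low divalent-cation solution (90 mM NaCl, 0.5 mM CaCl₂, 5 mM HEPES) at −70 mV. ATP 300 μM for 2 s after 3 min static compound incubation. Current normalized to control amplitude. Triplicates from three oocytes, two frogs.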

Assay [2] addresses T1, P2X purinoceptor 7 (Homo sapiens). Kind of assay: Antagonist activity at human P2X7 receptor expressed in HEK293 cells assessed as reduction in benzoyl-ATP-induced YO-PRO-1 dye uptake at 10 uM pre-incubated for 20 mins before YO-PRO-1 addition and measured after 25 mins by fluorescence plate reader analysis relative to control. In kind it is cell-based. As to conditions: time 45.0 min. The gist of the method:
(§2)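 Stably transfected hP2X7-HEK293 cells, 48 h after seeding, in Mg²⁺-free Krebs-HEPES (0.2 mM CaCl₂, pH 7.4). Compound preincubation 20 min, then YO-PRO-1 2 μM, then BzATP 30 μM. Fluorescence at 485/520 nm read for 25 min. Each well normalized to Fmax (0.5% Triton X-100) and Fmin (2 M MnCl₂): F = (Fx − F0)/(Fmax − Fmin). Triplicates from three cultures. IC50 is the concentration halving BzATP-induced uptake.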

The target of assay [3] is T2, P2X purinoceptor 7 (Homo sapiens, UniProt Q99572).
T2 sequence (Q99572 whole entry): T1 sequence (whole entry)
The experiment in a line: Antagonist activity at human P2X7 receptor expressed in HEK293 cells assessed as reduction in benzoyl-ATP-induced YO-PRO-1 dye uptake pre-incubated for 20 mins before YO-PRO-1 addition and measured after 25 mins by fluorescence plate reader analysis relative to control. The assay is classed as cell-based. The gist of the method:
as §2

Assay [4] has as its target T1, P2X purinoceptor 7 (Homo sapiens). Kind of assay: Antagonist activity at human P2X7 receptor expressed in HEK293 cells assessed as reduction in benzoyl-ATP-induced intracellular Ca2+ level by Fura-2 dye based fluorescence assay. As to conditions: filed as antagonist. In kind it is cell-based. The gist of the method:
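hP2X7-HEK293 cells 24–48 h after seeding, loaded with Fura-2-AM 8 μM for 1 h, then washed in Mg²⁺-free Tyrode (2 mM CaCl₂, pH 7.4) for 15–30 min with compound present. Excitation 340/380 nm, emission 520 nm. Basal recording, then BzATP injected (100 μM final). [Ca²⁺]c from Grynkiewicz equation. Blockade as percent of BzATP peak in Tyrode-only wells; triplicates.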

For assay [5], the system named is Peritoneal macrophage. The experiment in a line: Inhibition of Il-1beta production in LPS-stimulated C57BL/6 mouse peritoneal macrophages pre-incubated for 15 mins followed by ATP addition for 30 mins by ELISA method. In kind it is functional, tissue-based. As to conditions: time 45.0 min. In short, it runs like this:
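Thioglycolate-elicited peritoneal macrophages from 6–8-week male C57BL/6 mice, 3 × 10⁵ cells/well. Primed 4 h with LPS 1 μg/mL (E. coli 026:B6), then serum-free DMEM with compound for 15 min, then ATP for 30 min. Supernatant IL-1β measured by ELISA, expressed as percent of ATP-only control. Triplicates from three mice.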

Assay [6] concerns the target T1, P2X purinoceptor 7 (Homo sapiens). The experiment in a line: Antagonist activity at human P2X7 receptor expressed in HEK293 cells assessed as reduction in benzoyl-ATP-induced YO-PRO-1 dye uptake at 1 uM pre-incubated for 20 mins before YO-PRO-1 addition and measured after 25 mins by fluorescence plate reader analysis relative to control. In kind it is cell-based. As to conditions: filed as antagonist, time 45.0 min. In short, it runs like this: as §2

The target is the same in assay [7]. The experiment in a line: Antagonist activity at human P2X7 receptor expressed in Xenopus laevis oocytes assessed as reduction in ATP-induced channel currents at 1 uM by TEVC electrophysiology assay relative to control. The assay is classed as cell-based. As to conditions: Oocyte, filed as antagonist. In short, it runs like this: as §1

Activity calls are given as the source filed them. The rule behind the calls is not given here.

As usually defined, the inhibition is the change of the read-out against control, counted positive when it falls. As to `COc1ncnc2c1ncn2CC(=O)c1ccc(Cl)cc1Cl`, the inhibition in assay [1] was determined as 14%; in assay [2] it was 25%.
`O=C(CCn1cnc2c(Cl)ncnc21)c1ccc(Cl)cc1Cl`: the results for the inhibition in assay [1] and in assay [2] were 6% and 19%, respectively.
The IC50 is the concentration at which inhibition is half-maximal. Regarding `O=C(Cn1cnc2c(Cl)nc(Cl)nc21)c1ccc(Cl)cc1Cl`, the inhibition in assay [1] worked out at 24%; in assay [2] (filed as antagonist), 41%. Also, in assay [3], the concentration for half-maximal inhibition (IC50) was 13 µM.
For the molecule `COc1ncnc2c1ncn2S(=O)(=O)c1ccccc1Cl`, in assay [1], the inhibition was determined as 8%. Further, the inhibition result in assay [2] was “inactive”.
On to `O=C(Cn1cnc2c(I)nc(Cl)nc21)c1ccc(Cl)cc1Cl`, for which the inhibition in assay [1] is 6%; in assay [2], 14%.
The like results for `Cn1c(=O)c2c(ncn2S(=O)(=O)c2ccc(F)cc2F)n(C)c1=O` were, in that order, 1% and 7%.
For `O=C(Cn1cnc2c(-c3ccccc3)ncnc21)c1ccc(Cl)cc1Cl`, the inhibition came to 11% in assay [1] and 62% in assay [2] (filed as antagonist). Moreover, in assay [4], the inhibition entry is “Active”. In addition, the concentration for half-maximal inhibition (IC50) in assay [3] was 6 µM.
On to `Cn1c(=O)c2c(ncn2S(=O)(=O)c2ccc(Cl)cc2Cl)n(C)c1=O`, for which the inhibition turned out to be 9% in assay [1] and 7% in assay [2].
In the case of `Cn1c(=O)c2c(ncn2S(=O)(=O)c2cc(Cl)ccc2Cl)n(C)c1=O`, in assay [1], the inhibition result was “inactive”. In assay [2], the inhibition was 4%.
The like results for `O=C(c1ccccc1Cl)n1cnc2c(Cl)ncnc21` were, in that order, 5% and 7%.
The like results for `Cn1c(=O)c2c(ncn2S(=O)(=O)c2ccc(F)cc2Cl)n(C)c1=O` were, in that order, “inactive” and 20%.
In the case of `Cn1c(=O)c2c(ncn2S(=O)(=O)c2ccccc2Cl)n(C)c1=O`, the figures for the inhibition in assay [1], in assay [2] (filed as antagonist) and in assay [5] were 28%, 52% and “Dose-dependent effect”, respectively. In addition, in assay [3], the IC50 came out at 10 µM.
In the case of `O=S(=O)(c1ccccc1Cl)n1cnc2c(Cl)nc(Cl)nc21`, the inhibition in assay [1] was 2%; in assay [2] (filed as antagonist), 46%. Besides, the IC50 in assay [3] was 10.2 µM.
On to `Cn1c(=O)c2c(ncn2CC(=O)c2ccc(Cl)cc2Cl)n(C)c1=O`, for which the results for the inhibition in assay [1] and in assay [2] were 10% and 0%, respectively.
Take `Cn1c(=O)c2c(ncn2S(=O)(=O)c2ccc(F)cc2)n(C)c1=O`: the inhibition result in assay [1] is “inactive”. Also, the inhibition in assay [2] worked out at 10%.
The like results for `Cn1c(=O)c2c(ncn2S(=O)(=O)c2ccc(C(F)(F)F)cc2Cl)n(C)c1=O` were, in that order, “inactive” and 5%.
The matching figures for `Nc1nc(Cl)c2ncn(CC(=O)c3ccc(Cl)cc3Cl)c2n1`: 6% and 4%.
Consider `Cn1cnc2c(=O)n(Cc3ccccc3Cl)c(Cl)nc21`, for which the inhibition in assay [1] came out at 9%; in assay [2], 16%.
The like results for `Cc1cc(F)ccc1S(=O)(=O)n1cnc2c1c(=O)n(C)c(=O)n2C` were, in that order, “inactive” and 23%.
Turning to `COc1ncnc2c1ncn2C(=O)c1ccccc1Cl`, the inhibition in assay [1] is 0%; in assay [2], 1%.
In the case of `O=C(Cn1cnc2c(Cl)nc(F)nc21)c1ccc(Cl)cc1Cl`, the values for the inhibition in assay [1] and in assay [2] were 24% and 27%, respectively.
`O=S(=O)(c1ccccc1Cl)n1cnc2c(Cl)ncnc21`: the inhibition in assay [1] was determined as 9%; in assay [2], 17%.
The matching figures for `Cn1cnc2c1c(=O)n(C(=O)c1ccccc1Cl)c(=O)n2C`: 5% and 5%.
As for `O=C(Cn1cnc2c(Cl)ncnc21)c1ccc(F)cc1`, the inhibition worked out at 7% in assay [1] and 34% in assay [2].
Regarding `O=C(NCC1(N2CCN(c3ccccc3)CC2)CCOCC1)c1cccnc1Sc1ccccc1`, the inhibition in assay [6] amounted to 56%; in assay [7], 49%.
With `Cn1cnc2c1c(=O)n(CC(=O)c1ccc(Cl)cc1Cl)c(=O)n2C`, the inhibition in assay [1] came out at 2%. The inhibition entry in assay [2] was “inactive”.
For `Nc1nc(Cl)c2ncn(S(=O)(=O)c3ccccc3Cl)c2n1`, the inhibition result in assay [1] is “inactive”. Further, in assay [2], the inhibition was found to be 9%.
With `O=C(Cn1cnc2c(Cl)ncnc21)c1ccc(Cl)cc1`, the results for the inhibition in assay [1] and in assay [2] (filed as antagonist) were 11% and 55%, respectively. For the same molecule, the IC50 in assay [3] is 10 µM.
For the molecule `CNc1nc(Cl)nc2c1ncn2S(=O)(=O)c1ccccc1Cl`, the inhibition is 2% in assay [1] and 4% in assay [2].
The matching figures for `CNc1nc(Cl)nc2c1ncn2CC(=O)c1ccc(Cl)cc1Cl`: 5% and 2%.
